Reference: ChEMBL document CHEMBL1147117, “Novel synthetic antimicrobial peptides against Streptococcus mutans” (2007)
Where a SMILES comes first, the peptide text is derived from it.

How the values were obtained:
Format in all cases: functional
[1] = tested on: Streptococcus mutans; assay: Antibacterial activity against Streptococcus mutans after 16 to 20 hrs
Summary of the method: (§1)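 Broth microdilution in TH broth or Veillonella medium. Overnight cultures grown to OD600 0.75 to 0.8 were diluted to 1 x 10^5 CFU/ml. Peptide was serially diluted 1:2 from 500 or 512 µg/ml down to 1.95 or 2 µg/ml, with a methanol solvent control. Incubation was 16 to 20 h at 37°C, anaerobic, without shaking. MIC was read visually as the last clear well. Run in triplicate.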

[2] = tested on: Streptococcus gordonii; assay: Antibacterial activity against Streptococcus gordonii Challis DL1 after 16 to 20 hrs; summary of the method: as §1
[3] = tested on: Streptococcus mitis; assay: Antibacterial activity against Streptococcus mitis ATCC 903 after 16 to 20 hrs; summary of the method: as §1
[4] = tested on: Lacticaseibacillus casei; assay: Antibacterial activity against Lactobacillus casei ATCC 4646 after 16 to 20 hrs; summary of the method: as §1
[5] = tested on: Veillonella atypica; assay: Antibacterial activity against Veillonella atypica PK1910 after 16 to 20 hrs; summary of the method: as §1
[6] = tested on: Streptococcus sanguinis; assay: Antibacterial activity against Streptococcus sanguinis NY101 after 16 to 20 hrs; summary of the method: as §1
[7] = tested on: Streptococcus mutans; assay: Bactericidal activity against Streptococcus mutans UA159 assessed as time required to kill 3 log10 of recoverable CFU/ml at 25 ug/ml relative to untreated control
Summary of the method: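 Time-kill assay. Overnight UA159 cultures were diluted in medium to 0.5 x 10^6 to 1 x 10^6 CFU/ml and exposed to 25 µg/ml peptide. At each time point a 10-µl aliquot was diluted 1:50 into growth medium and plated on TH agar; whole 1-ml samples were plated when survivors were below 3,000 CFU/ml. TC is the time for survivors to fall 3 log10 below untreated CFU/ml. Repeated 3 to 5 times.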

## Cl.N=C(N)NCCC[C@H](NC(=O)[C@H](CCCNC(=N)N)NC(=O)[C@@H](N)CCCNC(=N)N)C(=O)N[C@@H](CCCCN)C(=O)N[C@@H](Cc1c[nH]c2ccccc12)C(=O)N[C@@H](Cc1c[nH]c2ccccc12)C(=O)N[C@@H](CCCCN)C(=O)O (H-RRRKWWK-OH)
[1]
  MIC: 125 µg/mL

## H-AKRLLKVLKRF-NH2
[1]
  MIC: 16 µg/mL

## H-AQAAHQAAHAAHQF-NH2
[1]
  MIC: > 125 µg/mL

## H-AQAAKQAAKAAKQF-NH2
[1]
  MIC: > 125 µg/mL

## H-ATHLLHALQRF-NH2
[1]
  MIC: > 250 µg/mL

## H-FHYFWHWFHRF-NH2
[1]
  MIC: 125 µg/mL

## H-FKKFWKWFRRF-NH2
[2]
  MIC: 32 µg/mL
[3]
  MIC: 32 µg/mL
[4]
  MIC: 32 µg/mL
[5]
  MIC: 16 µg/mL
[1]
  MIC: 8 µg/mL
[6]
  MIC: 32 µg/mL

## H-FKKFWKWFRRFGGGRWRRLLKKLHHLLH-NH2
[1]
  MIC: 16 µg/mL

## H-FKKFWKWFRRFGGGRWRWRWF-NH2
[2]
  MIC: 32 µg/mL
[3]
  MIC: 64 µg/mL
[4]
  MIC: 8 µg/mL
[5]
  MIC: 8 µg/mL
[1]
  MIC: 4 µg/mL
[6]
  MIC: 16 µg/mL

## H-FKTFLKWLHRF-NH2
[1]
  MIC: 24 µg/mL

## H-FKTFLQWLHRF-NH2
[1]
  MIC: 16 µg/mL

## H-IKQLLHFFQRF-NH2
[2]
  MIC: 32 µg/mL
[3]
  MIC: 64 µg/mL
[4]
  MIC: 32 µg/mL
[5]
  MIC: 64 µg/mL
[1]
  MIC: 24 µg/mL
[6]
  MIC: 64 µg/mL

## H-IKQLLHFFQRFGGGRWRRLLKKLHHLLH-NH2
[1]
  MIC: 16 µg/mL

## H-IKQLLHFFQRFGGGRWRWRWF-NH2
[2]
  MIC: 32 µg/mL
[3]
  MIC: 64 µg/mL
[4]
  MIC: 16 µg/mL
[5]
  MIC: 8 µg/mL
[1]
  MIC: 4 µg/mL
[6]
  MIC: 16 µg/mL

## H-IKTLLHFFQRF-NH2
[1]
  MIC: 32 µg/mL

## H-KLAENVKEILR-NH2
[1]
  MIC: > 250 µg/mL

## H-KLAQKVKRVLR-OH
[1]
  MIC: > 125 µg/mL

## H-KLFKRWKHLFR-OH
[1]
  MIC: 31.2 µg/mL

## H-KLKKLLKHLHHLLH-NH2
[1]
  MIC: 8 µg/mL

## H-KLKKLLKKLKKLLK-OH
[1]
  MIC: 8 µg/mL

## H-KLKKLLKRWRRWWR-OH
[1]
  MIC: 8 µg/mL

## H-KLLQTFKQIFR-OH
[1]
  MIC: > 250 µg/mL

## H-KLLQTFNQIFR-OH
[1]
  MIC: > 125 µg/mL

## H-KLVEQLKEIFR-OH
[1]
  MIC: > 250 µg/mL

## H-KLVQQLKNIFR-OH
[1]
  MIC: > 125 µg/mL

## H-LKLLKKLLKLLKKF-NH2
[1]
  MIC: 8 µg/mL

## H-LKQFVHFIHRF-NH2
[1]
  MIC: 32 µg/mL

## H-LKQFVKFIHRF-NH2
[1]
  MIC: 24 µg/mL

## H-LKRFLKWFKRF-NH2
[2]
  MIC: 32 µg/mL
[3]
  MIC: 64 µg/mL
[4]
  MIC: 16 µg/mL
[5]
  MIC: 32 µg/mL
[1]
  MIC: 8 µg/mL
[6]
  MIC: 16 µg/mL

## H-LKRFLKWFKRFGGGRWRWRWF-NH2
[2]
  MIC: 64 µg/mL
[3]
  MIC: 64 µg/mL
[4]
  MIC: 16 µg/mL
[5]
  MIC: 8 µg/mL
[1]
  MIC: 4 µg/mL
[6]
  MIC: 16 µg/mL

## H-LQLLKQLLKLLKQF-NH2
[1]
  MIC: 8 µg/mL

## H-LYHFLHWFQRF-NH2
[1]
  MIC: 125 µg/mL

## H-RALHEAKEALK-OH
[1]
  MIC: > 250 µg/mL

## H-RALKRIKHVLK-OH
[1]
  MIC: > 125 µg/mL

## H-RILKELKNLFK-OH
[1]
  MIC: > 250 µg/mL

## H-RLLKRFKHLFK-OH
[1]
  MIC: 31.2 µg/mL

## H-RRRFWWR-OH
[1]
  MIC: 31.2 µg/mL

## H-RRRKWWK-OH
[1]
  MIC: 250 µg/mL

## H-RRRRWWK-OH
[1]
  MIC: 125 µg/mL

## H-RRRRWWW-OH
[1]
  MIC: 16 µg/mL

## H-RRRWWWF-NH2
[2]
  MIC: 32 µg/mL
[3]
  MIC: 32 µg/mL
[4]
  MIC: 16 µg/mL
[7]
  Time: 220 min
[5]
  MIC: 64 µg/mL
[1]
  MIC: 4 µg/mL
[6]
  MIC: 16 µg/mL

## H-RRRWWWFASASARRRWWWF-NH2
[7]
  Time: 480 min
[1]
  MIC: 32 µg/mL

## H-RRRWWWFGGGRRRWWWF-NH2
[7]
  Time: 270 min
[1]
  MIC: 16 µg/mL

## H-RRRWWWFPSGSPRRRWWWF-NH2
[7]
  Time: 420 min
[1]
  MIC: 32 µg/mL

## H-RRRWWWFRRRWWWF-NH2
[7]
  Time: 60 min
[1]
  MIC: 16 µg/mL

## H-RRRWWWK-OH
[1]
  MIC: 31.2 µg/mL

## H-RRRWWWR-OH
[1]
  MIC: 32 µg/mL

## H-RRWKRRK-OH
[1]
  MIC: 500 µg/mL

## H-RRWWRRF-NH2
[1]
  MIC: 4 µg/mL

## H-RRWWRRK-OH
[1]
  MIC: 125 µg/mL

## H-RRWWRRW-OH
[1]
  MIC: 16 µg/mL

## H-RVLNQVKQILK-OH
[1]
  MIC: > 125 µg/mL

## H-RVLQEIKQILK-OH
[1]
  MIC: > 250 µg/mL

## H-RWRKRWK-OH
[1]
  MIC: 125 µg/mL

## H-RWRRLLKKLHHLLH-NH2
[2]
  MIC: 16 µg/mL
[3]
  MIC: 32 µg/mL
[4]
  MIC: 16 µg/mL
[5]
  MIC: 4 µg/mL
[1]
  MIC: 8 µg/mL
[6]
  MIC: 16 µg/mL

## H-RWRRLLKKLHHLLHGGGFKKFWKWFRRF-NH2
[2]
  MIC: 16 µg/mL
[3]
  MIC: 32 µg/mL
[4]
  MIC: 8 µg/mL
[5]
  MIC: 8 µg/mL
[1]
  MIC: 4 µg/mL
[6]
  MIC: 16 µg/mL

## H-RWRRLLKKLHHLLHGGGIKQLLHFFQRF-NH2
[1]
  MIC: 16 µg/mL

## H-RWRRWWRHFHHFFH-NH2
[1]
  MIC: 8 µg/mL

## H-RWRWRWF-NH2
[2]
  MIC: 32 µg/mL
[3]
  MIC: 32 µg/mL
[4]
  MIC: 32 µg/mL
[7]
  Time: 220 min
[5]
  MIC: 64 µg/mL
[1]
  MIC: 125 µg/mL
[6]
  MIC: 32 µg/mL

## H-RWRWRWFASASARWRWRWF-NH2
[7]
  Time: 45 min
[1]
  MIC: 16 µg/mL

## H-RWRWRWFGGGFKKFWKWFRRF-NH2
[2]
  MIC: 16 µg/mL
[3]
  MIC: 64 µg/mL
[4]
  MIC: 8 µg/mL
[5]
  MIC: 8 µg/mL
[1]
  MIC: 4 µg/mL
[6]
  MIC: 8 µg/mL

## H-RWRWRWFGGGIKQLLHFFQWRF-NH2
[1]
  MIC: 8 µg/mL

## H-RWRWRWFGGGLKRFLKWFKRF-NH2
[2]
  MIC: 32 µg/mL
[3]
  MIC: 64 µg/mL
[4]
  MIC: 8 µg/mL
[5]
  MIC: 16 µg/mL
[1]
  MIC: 8 µg/mL
[6]
  MIC: 16 µg/mL

## H-RWRWRWFGGGRWRWRWF-NH2
[7]
  Time: 90 min
[1]
  MIC: 16 µg/mL

## H-RWRWRWFPSGSPRWRWRWF-NH2
[7]
  Time: 270 min
[1]
  MIC: 32 µg/mL

## H-RWRWRWFRWRWRWF-NH2
[7]
  Time: 50 min
[1]
  MIC: 16 µg/mL

## H-RWRWRWK-OH
[1]
  MIC: 32 µg/mL

## H-RWRWRWR-OH
[1]
  MIC: 32 µg/mL

## H-TILQSLKNIFK-OH
[1]
  MIC: > 125 µg/mL

## H-VKKLAKLVRRF-NH2
[1]
  MIC: 16 µg/mL

## H-VKNLAELVHRF-NH2
[1]
  MIC: > 250 µg/mL

## H-VKQLLKIFNRF-NH2
[1]
  MIC: 32 µg/mL

## H-VKTLLHIFQRF-NH2
[1]
  MIC: 31.2 µg/mL

## H-YLFQTWQHLFR-OH
[1]
  MIC: > 125 µg/mL

## H-YLLTEFQHLFK-OH
[1]
  MIC: > 125 µg/mL
